AP complement – orthogonal test for alternative complement pathway inhibitors. Human serum alternative complement pathway, LPS-coated ELISA, C3 deposition; tested in compound mixtures. inhibition, % at 5 µM. 62,000 compounds, 0.08% hits. AID 1235;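 active = inhibition above 30% in each of the two pooled mixtures holding the compound, so the lower value exceeds 30%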;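 also: 0% = serum in Mg-EGTA without compound and 100% = EDTA serum blank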
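Assay system: human serum alternative complement pathway, C3 deposition on LPS-coated wells; Dosing: 5 µM per compound in ten-compound mixtures; Detection: Anti-C3 ELISA, OD 450 nm; Buffer or medium: Mg2+-EGTA GVB++ buffer containing human serum at 1:15 dilution; Timing: 1 h at 37 °C; Replication: two different pools per compound.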
Ec RNAP inh – Escherichia coli RNA polymerase inhibition; P0A8V2; E. coli RNA polymerase, fluorescence transcription assay; AID 559; inhibition, %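 (tested at 10 µM)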; 62,000 compounds, 0.2% hits; in the data active = inhibition above about 20%;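 also: 0% = enzyme without compound and 100% = no enzyme blank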
D1 allo mod – allosterically modulates the human D1 dopamine receptor; P21728; HEK293 D1, CRE-luciferase, dopamine EC30 potentiation; actives deviate in either direction; B-score at 10 µM; 58,000 compounds, 5.9% hits;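 active = luminescence count or its row- and column-corrected plate score outside the 99.7% band of the plate's sample wells, on either side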
Target sequence (P21728 whole entry, looked up): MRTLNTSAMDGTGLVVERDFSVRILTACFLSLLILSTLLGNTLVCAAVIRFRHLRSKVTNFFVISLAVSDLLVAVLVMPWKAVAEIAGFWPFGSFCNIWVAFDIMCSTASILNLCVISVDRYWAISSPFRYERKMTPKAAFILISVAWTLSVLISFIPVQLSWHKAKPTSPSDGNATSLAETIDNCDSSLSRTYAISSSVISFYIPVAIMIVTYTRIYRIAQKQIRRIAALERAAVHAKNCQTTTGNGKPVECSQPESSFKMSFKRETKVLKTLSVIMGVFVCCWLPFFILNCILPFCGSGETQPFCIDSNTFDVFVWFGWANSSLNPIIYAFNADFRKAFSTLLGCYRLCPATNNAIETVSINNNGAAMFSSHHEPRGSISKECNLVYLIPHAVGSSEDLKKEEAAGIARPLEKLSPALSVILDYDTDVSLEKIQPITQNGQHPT
DAT uptake mod – modulates human dopamine transporter uptake under cocaine; LLC-PK1 hDAT cells, [14C]-dopamine uptake with cocaine IC80; actives deviate in either direction; 110,000 compounds, 1.3% hits; B-score at 10 µM; Q01959;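 active = Z score or B-score, a plate-position-corrected score, falls beyond the plate's 99.7% confidence bounds, in either direction; inactive = both scores lie inside the 99.7% bounds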;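 also: scored against the spread of the other compound wells on the same plate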
HEK293 NFkB inh – inhibitors of the PMA/ionomycin-induced NF-kB reporter in HEK293 cells. HEK-293 NF-kB luciferase reporter, luminescence. 62,000 compounds, 0.21% hits. inhibition, % at 3 µM;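 active = inhibition above the mean of all tested compounds plus 3 SD, cut at about 40% in these data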;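 also: 0% = stimulated DMSO wells and 100% = 10 µM reference inhibitor 5653914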
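Timing: 1 h pretreatment, 16 h stimulation, 37 °C; system: HEK-293 cells with stable firefly luciferase reporter driven by four HIV NF-kB elements; doses: 3 µM once, 0.30% DMSO; measured by: luciferase luminescence; control set: DMSO and 10 µM reference inhibitor; repeats: single test; reagent: PMA plus ionomycin mix as NF-kB-activating stimulus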
* = called active by the depositor; nt = no result given. The entries come from a sample that favours hits as a whole.

SMILES | AP complement | Ec RNAP inh | D1 allo mod | DAT uptake mod | HEK293 NFkB inh
COc1ccccc1-c1nnc2sc(C3CCCCC3)nn12 | nt | 5 | nt | 1.8* | nt
CCOCCN1CCN(c2c(CC)c(C)nc3cc(-c4cc(OC)cc(OC)c4)nn23)CC1 | nt | nt | nt | 2* | nt
CN(C)C(CNC(=O)NC1CCCCC1)c1cccnc1 (stereo unspecified) | -1 | 6 | 0.14 | 0.11 | 1
COc1cccc(NS(=O)(=O)c2cc(C)sc2C)c1 | 3 | 9 | -0.35 | 2.6* | 25
CCOC(=O)NC(NC(=S)Nc1ccccc1[N+](=O)[O-])C(Cl)(Cl)Cl (stereo unspecified) | nt | nt | nt | -3.5* | nt
CCOC(=O)N1CCC(NC(=O)CSCc2nc(-c3sccc3C)oc2C)CC1 | 11 | 5 | 1.8 | 2.8* | 17
N#Cc1c(N)oc(-c2ccco2)c1-c1ccco1 | 12 | nt | 19* | -0.11 | 7
Cc1ccc(S(=O)(=O)NC(C)(C)CSc2nnc(Nc3ccccc3)s2)cc1 | nt | nt | nt | -8.1* | nt
O=C(NC1(C(F)(F)F)NC(=O)N(CC2CCCCC2)C1=O)c1ccco1 (stereo unspecified) | -3 | 9 | -0.079 | -0.049 | 15
CCC(C)N(C(=O)CSc1nc(-c2ccccc2)cs1)C1CCS(=O)(=O)C1 (stereo unspecified) | nt | nt | nt | 1.2 | nt
CC(C)C(=O)Nc1cccc(-c2cnc3ccccc3n2)c1 | nt | nt | nt | 2.7* | nt
Cc1ccccc1Nc1nc(-c2sc(NC(=O)c3ccccc3)nc2C)cs1 | nt | nt | nt | 2.5* | nt
Cc1[nH]c(=O)c(C#N)c2c1CSC(C)(C)C2 | nt | nt | nt | -2.5* | nt
Cc1ccccc1Nc1nc(-c2sc(NC(=O)c3cccc(Cl)c3)nc2C)cs1 | nt | nt | nt | 1.7* | nt
O=C(O)CCSc1nc2ccccc2s1 | 17 | 7 | -6.5* | -0.29 | 22
CCC(Sc1nc(=O)cc(N)n1-c1ccccc1)C(=O)Nc1cc(C)on1 (stereo unspecified) | 2 | 0 | -0.64 | 0.024 | 8
COCC(C)Nc1ncnc2c1cnn2-c1ccc(Cl)cc1 (stereo unspecified) | nt | 5 | nt | 2.7* | nt
CC(Oc1ccccc1Cl)C(=O)N(Cc1ccco1)C1CCS(=O)(=O)C1 (stereo unspecified) | 9 | 10 | -0.29 | -1.3 | 4
O=C(c1ccccn1)N(Cc1cc2ccccc2[nH]c1=O)C1CCCCC1 | 3 | 8 | 0.27 | 2.9* | -8
COc1ccc(N(C(=O)Cn2nnc3ccccc32)C(C(=O)NCc2ccco2)c2ccc(C)o2)cc1 (stereo unspecified) | 28 | 4 | -0.18 | 3.1* | 5
CCOC(=O)Cn1nc(Cc2ccccc2)c2ccccc2c1=O | nt | nt | nt | -0.25 | nt
O=C(c1cn(-c2ccccc2)nc1-c1ccncc1)n1nnc2ccccc21 | 37 | 4 | 12* | -0.43 | 6
C=C1CCN([C@H](C(=O)OCc2cccc(C)c2)C(C)C)S(=O)(=O)c2ccccc21 | nt | nt | nt | -0.24 | nt
CCCCCCn1c(SCCC)nc2c1c(=O)[nH]c(=O)n2C | -13 | 9 | -0.2 | 0.022 | 6
COC(C/C=C/[C@@H](O)[C@H](C)OCc1ccccc1)OC | nt | nt | nt | -0.0023 | nt
SMILES | AP complement | Ec RNAP inh | D1 allo mod | DAT uptake mod | HEK293 NFkB inh
CCOC(=O)c1c(C)c(C(=O)NCc2cccs2)c(C)n1CC | 15 | 0 | 3.5 | 2.8* | 9
CCN1CCN(CC(=O)N2c3ccccc3CC2C)CC1 (stereo unspecified) | nt | nt | nt | -0.67 | nt
Cn1c(CCCNC(=O)c2ccccc2)nc2ccccc21 | 11 | 9 | -3.5* | -0.81 | -5
COC(=O)c1ccc(C2CC(=O)Nc3cc(OC)c(OC)c(OC)c32)cc1 (stereo unspecified) | 3 | 7 | 0.45 | 0.12 | 13
Cc1ccc2nc(N3CCN(Cc4ccc(F)cc4)C3=O)c(C)cc2c1 | 17 | 5 | -0.27 | 2.2* | 17
Cn1c(N2CCOCC2)nc2c1c(=O)n(Cc1ccc(Cl)cc1)c(=O)n2C | 15 | 17 | 4.4* | 0.77 | nt
O=C(CSc1nnc(COc2ccc3c(c2)CCCC3)o1)Nc1ccc(F)cc1 | 20 | 2 | 0.01 | -0.47 | 14
CCS(=O)(=O)n1nc(-c2ccco2)nc1SC | 4 | 10 | nt | -0.036 | 11

Screening data: PubChem BioAssay, several laboratories
